Results: ChEMBL document CHEMBL1275442, “Pharmacokinetics and tissue distribution of anidulafungin in rats” (Antimicrob Agents Chemother, 2008)

Assays:
[1] = system: Spleen; assay: Tmax in F344 rat spleen assessed as total compound-derived radioactivity at 5 mg/kg, iv administered as single bolus dose […]; type: ADME, organism-based; set-up: dose 5 mg/kg, route intravenous; settings: in vivo
How it was run: (§1)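 Male F344 rats, 10 to 11 weeks old and 223.6 to 243.8 g, got one iv dose of [14C]anidulafungin at 5 mg/kg over about 5 min. Blood, CSF, kidney, liver, lung, quadriceps, spleen and skin were sampled predose and at 0.083 to 72 h, 3 rats per time. Total radioactivity (parent plus metabolites) was measured by liquid scintillation counting. Parameters were noncompartmental, from a composite mean profile.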

[2] = system: Blood; assay: Tmax in F344 rat blood assessed as total compound-derived radioactivity at 5 mg/kg, iv administered as single bolus dose […]; type: ADME, organism-based; set-up: dose 5 mg/kg, route intravenous; settings: in vivo; how it was run: as §1
[3] = Drug level in Long Evans rat eye assessed as radioactivity per gram of tissue at 5 mg/kg, iv administered as single bolus dose measured 0.5 hrs postdose by autoradiography; type: ADME, organism-based; set-up: dose 5 mg/kg, route intravenous; settings: in vivo
How it was run: (§2)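 Male pigmented Long Evans (HsdBlu:LE) rats, 7.5 weeks old, 202 to 217 g, single iv [¹⁴C]anidulafungin; one rat per sampling time. Euthanized by isoflurane and cardiac-puncture exsanguination. Sagittal whole-body sections quantified by phosphorimaging autoradiography, single samples corrected for section thickness across multiple sections per tissue. Concentrations (μg eq/g drug-derived radioactivity) interpolated from least-squares standard curves per scan.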

[4] = system: Spleen; assay: Drug level in Long Evans rat spleen assessed as radioactivity per gram of tissue at 5 mg/kg, iv administered as single bolus dose measured 168 hrs postdose by autoradiography; type: ADME, organism-based; set-up: dose 5 mg/kg, route intravenous; settings: in vivo
How it was run: (§3)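 Male pigmented Long Evans (HsdBlu:LE) rats, 7.5 weeks old and 202 to 217 g, got a single iv dose of [14C]anidulafungin at 5 mg/kg. One rat per time point (0.5, 6, 12, 24, 72, 168 h) was euthanised by isoflurane and cardiac-puncture exsanguination. Sagittal whole-body sections were quantified by phosphorimaging. Samples were thickness-corrected, and concentrations (μg eq/g) were interpolated from least-squares standard curves.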

[5] = system: Lung; assay: Cmax in F344 rat lung assessed as total compound-derived radioactivity per gram of tissue at 5 mg/kg, iv administered as single bolus dose after 5 mins by HPLC method; type: ADME, organism-based; set-up: dose 5 mg/kg, route intravenous; settings: in vivo
How it was run: (§4)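 Same F344 study: single 5 mg/kg IV [¹⁴C]anidulafungin given over about 5 min. Total drug-derived radioactivity (parent plus metabolites) counted by liquid scintillation, in […]. Noncompartmental analysis of the composite mean profile.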

[6] = system: Kidney; assay: Drug level in Long Evans rat kidney assessed as low disposition of radioactivity per gram of tissue at 5 mg/kg, iv administered as single bolus dose measured 0.5 hrs postdose by autoradiography; type: ADME, organism-based; set-up: dose 5 mg/kg, route intravenous; settings: in vivo; how it was run: as §2
[7] = Tmax in F344 rat spleen at 5 mg/kg, iv administered as single bolus dose by HPLC method; type: ADME, organism-based; set-up: dose 5 mg/kg, route intravenous
How it was run: (§5)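 F344 males, 10 to 11 weeks old and 223.6 to 243.8 g, got a single 5 mg/kg iv dose of [14C]anidulafungin over about 5 min. Plasma and tissues were collected predose and at 0.083 to 72 h, n = 3 per time point. Parent drug was quantified by HPLC-UV, with LLOQ/ULOQ of 20/5,120 ng/ml in plasma and 220/56,320 ng/g in tissue. Noncompartmental parameters came from a composite mean concentration-time profile.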

[8] = system: Spleen; assay: Half life in F344 rat spleen assessed as total compound-derived radioactivity at 5 mg/kg, iv administered as single bolus dose […]; type: ADME, organism-based; set-up: dose 5 mg/kg, route intravenous; settings: in vivo; how it was run: as §1
[9] = Tmax in F344 rat lung at 5 mg/kg, iv administered as single bolus dose by HPLC method; type: ADME, organism-based; set-up: dose 5 mg/kg, route intravenous; how it was run: as §5
[10] = system: Kidney; assay: Tmax in F344 rat kidney assessed as total compound-derived radioactivity at 5 mg/kg, iv administered as single bolus dose […]; type: ADME, organism-based; set-up: dose 5 mg/kg, route intravenous; settings: in vivo; how it was run: as §1
[11] = system: Blood; assay: Half life in F344 rat blood assessed as total compound-derived radioactivity at 5 mg/kg, iv administered as single bolus dose […]; type: ADME, organism-based; set-up: dose 5 mg/kg, route intravenous; settings: in vivo; how it was run: as §1
[12] = system: Plasma; assay: Tmax in F344 rat plasma assessed as total compound-derived radioactivity at 5 mg/kg, iv administered as single bolus dose […]; type: ADME, organism-based; set-up: dose 5 mg/kg, route intravenous; settings: in vivo; how it was run: as §1
[13] = system: Spleen; assay: Cmax in F344 rat spleen assessed as total compound-derived radioactivity per gram of tissue at 5 mg/kg, iv administered as single bolus dose after 30 mins […]; type: ADME, organism-based; set-up: dose 5 mg/kg, route intravenous; settings: in vivo, 0.5 h; how it was run: as §4
[14] = system: Plasma; assay: AUC (0 to infinity) in F344 rat plasma assessed as total compound-derived radioactivity per gram of tissue at 5 mg/kg, iv administered as single bolus dose […]; type: ADME, organism-based; set-up: time infinity, dose 5 mg/kg, route intravenous; settings: in vivo; how it was run: as §4
[15] = system: Muscle tissue; assay: Drug level in Long Evans rat muscle assessed as radioactivity per gram of tissue at 5 mg/kg, iv administered as single bolus dose measured 6 hrs postdose by autoradiography; type: ADME, organism-based; set-up: dose 5 mg/kg, route intravenous; settings: in vivo; how it was run: as §3
[16] = Cmax in F344 rat skin at 5 mg/kg, iv administered as single bolus dose after 30 min by HPLC method; type: ADME, organism-based, Zone of skin; set-up: dose 5 mg/kg, route intravenous
How it was run: (§6)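 Male F344 rats, 10–11 weeks, 223.6–243.8 g, given one IV dose of [¹⁴C]anidulafungin, 5 mg/kg, over about 5 min. Tissues and blood sampled at 0.083–72 h (n = 3 rats per time). Parent drug measured by HPLC; LLOQ/ULOQ were 20/5,120 ng/ml for plasma and 220/56,320 ng/g for tissue. Noncompartmental parameters taken from the composite mean profile.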

[17] = system: Muscle tissue; assay: AUC (0 to 24 hrs) in F344 rat muscle at 5 mg/kg, iv administered as single bolus dose; type: ADME, organism-based; set-up: time < 24 hr, dose 5 mg/kg, route intravenous; settings: in vivo; how it was run: as §6
[18] = system: Blood; assay: Drug level in Long Evans rat blood assessed as radioactivity per gram of tissue at 5 mg/kg, iv administered as single bolus dose measured 72 hrs postdose by autoradiography; type: ADME, organism-based; set-up: dose 5 mg/kg, route intravenous; settings: in vivo; how it was run: as §2
[19] = Tmax in F344 rat plasma at 5 mg/kg, iv administered as single bolus dose by HPLC method; type: ADME, organism-based; set-up: dose 5 mg/kg, route intravenous; how it was run: as §5
[20] = system: Spleen; assay: AUC (0 to infinity) in F344 rat spleen assessed as total compound-derived radioactivity per gram of tissue at 5 mg/kg, iv administered as single bolus dose […]; type: ADME, organism-based; set-up: time infinity, dose 5 mg/kg, route intravenous; settings: in vivo; how it was run: as §4
[21] = system: Cerebrum; assay: Drug level in Long Evans rat cerebrum assessed as radioactivity per gram of tissue at 5 mg/kg, iv administered as single bolus dose measured 24 hrs postdose by autoradiography; type: ADME, organism-based; set-up: dose 5 mg/kg, route intravenous; settings: in vivo; how it was run: as §2
[22] = system: Spleen; assay: Drug level in Long Evans rat spleen assessed as radioactivity per gram of tissue at 5 mg/kg, iv administered as single bolus dose measured 24 hrs postdose by autoradiography; type: ADME, organism-based; set-up: dose 5 mg/kg, route intravenous; settings: in vivo; how it was run: as §3
[23] = system: Muscle tissue; assay: AUC (0 to 24 hrs) in F344 rat muscle assessed as total compound-derived radioactivity per gram of tissue at 5 mg/kg, iv administered as single bolus dose […]; type: ADME, organism-based; set-up: time < 24 hr, dose 5 mg/kg, route intravenous; settings: in vivo; how it was run: as §4
[24] = system: Muscle tissue; assay: Drug level in Long Evans rat muscle assessed as radioactivity per gram of tissue at 5 mg/kg, iv administered as single bolus dose measured 72 hrs postdose by autoradiography; type: ADME, organism-based; set-up: dose 5 mg/kg, route intravenous; settings: in vivo; how it was run: as §3
[25] = Cmax in F344 rat kidney at 5 mg/kg, iv administered as single bolus dose after 30 min by HPLC method; type: ADME, organism-based; set-up: dose 5 mg/kg, route intravenous; how it was run: as §6
[26] = system: Liver; assay: AUC (0 to 24 hrs) in F344 rat liver at 5 mg/kg, iv administered as single bolus dose; type: ADME, organism-based; set-up: time < 24 hr, dose 5 mg/kg, route intravenous; settings: in vivo; how it was run: as §6
[27] = Tmax in F344 rat liver at 5 mg/kg, iv administered as single bolus dose by HPLC method; type: ADME, organism-based; set-up: dose 5 mg/kg, route intravenous; how it was run: as §5
[28] = system: Zone of skin; assay: Drug level in Long Evans rat skin assessed as radioactivity per gram of tissue at 5 mg/kg, iv administered as single bolus dose measured 168 hrs postdose by autoradiography; type: ADME, organism-based; set-up: dose 5 mg/kg, route intravenous; settings: in vivo; how it was run: as §3

SMILES: CCCCCOc1ccc(-c2ccc(-c3ccc([14C](=O)N[C@H]4C[C@@H](O)[C@@H](O)NC(=O)[C@@H]5[C@@H](O)[C@@H](C)CN5C(=O)[C@H]([C@@H](C)O)NC(=O)[C@H]([C@H](O)[C@@H](O)c5ccc(O)cc5)NC(=O)[C@@H]5C[C@@H](O)CN5C(=O)[C@H]([C@@H](C)O)NC4=O)cc3)cc2)cc1 [14C-ANIDULAFUNGIN]
- Tmax [1]: 30 min
- Tmax [2]: 4.98 min
- Drug uptake [3]: 1.17 ugequiv
- Drug uptake [4]: 1.53 ugequiv
- Cmax [5]: 39.29 ugequiv/g
- Drug uptake [6]: 9.18 ugequiv
- Tmax [7]: 30 min
- t1/2 [8]: 40.3 h
- Tmax [9]: 4.98 min
- Tmax [10]: 30 min
- t1/2 [11]: 1710 min
- Tmax [12]: 4.98 min
- Cmax [13]: 30.92 ugequiv/g
- AUC [14]: 177.87 ugequiv.hr/g
- Drug uptake [15]: 2.53 ugequiv
- Cmax [16]: 4020 ng/g
- AUC [17]: 54.33 µg·h/g
- Drug uptake [18]: 0.85 ugequiv
- Tmax [19]: 4.98 min
- AUC [20]: 1152.68 ugequiv.hr/g
- Drug uptake [21]: 0.26 ugequiv
- Drug uptake [22]: 10.25 ugequiv
- AUC [23]: 102.96 ugequiv.hr/g
- Drug uptake [24]: 0.43 ugequiv
- Cmax [25]: 16100 ng/g
- AUC [26]: 586.44 µg·h/g
- Tmax [27]: 4.98 min
- Drug uptake [28]: 2.48 ugequiv
